Only some compounds are listed: those with a hit (about 11% of all), similar ones and a draw of the others.
D1 mod = allosterically modulates the human D1 dopamine receptor | 5.9% of 58,000 active | B-score at 10 µM | HEK293 D1, CRE-luciferase, dopamine EC30 potentiation; actives deviate in either direction | AID 641;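 active = luminescence count or its row- and column-corrected plate score outside the 99.7% band of the plate's sample wells, on either side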
Target sequence (P21728 whole entry, looked up): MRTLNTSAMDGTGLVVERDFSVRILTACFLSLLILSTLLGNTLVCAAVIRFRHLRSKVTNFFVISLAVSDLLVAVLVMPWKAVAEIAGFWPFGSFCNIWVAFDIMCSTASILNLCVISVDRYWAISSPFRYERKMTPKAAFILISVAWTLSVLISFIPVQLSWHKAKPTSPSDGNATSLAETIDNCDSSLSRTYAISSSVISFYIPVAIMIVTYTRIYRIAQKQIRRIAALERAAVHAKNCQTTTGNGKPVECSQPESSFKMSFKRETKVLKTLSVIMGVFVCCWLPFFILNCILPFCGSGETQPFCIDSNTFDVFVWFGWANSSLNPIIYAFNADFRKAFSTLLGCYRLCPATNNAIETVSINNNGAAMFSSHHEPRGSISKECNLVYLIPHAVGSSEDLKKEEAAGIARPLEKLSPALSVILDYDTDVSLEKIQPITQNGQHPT
SF1 activator = activates the human nuclear receptor SF-1 | Q13285 | activation, % at 10 µM | 1.9% of 65,000 active | CHO-K1 Gal4-SF-1 LBD luciferase reporter; % increase over DMSO SF-1-specific signal;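 active = activation above the mean activation of all tested compounds plus 3 SD, cut at about 50% in these data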
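Test system: CHO-K1 cells co-transfected with Gal4 DBD–human SF-1 LBD, 5xGal4 luciferase reporter. Quantity: 4,000 cells per well. Compound: 10 µM only. Incubation: compound added 1 h post-seeding, 20 h exposure at 37 °C, 5% CO2. Detection: SteadyLite luciferase luminescence. Replication: one test per compound.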
M1 antagonist = M1 muscarinic receptor (rat) antagonism; P08482; CHO-M1 cells, Fluo-4 calcium, ACh EC80 antagonist mode; hits give low values; B-score at 10 µM; 3.4% of 64,000 active; AID 628;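 active = calcium fluorescence response, raw or row-and-column corrected B-score, differing from the plate sample mean either way at a set confidence level, mostly lower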
M1 agonist = M1 muscarinic receptor agonism; CHO-M1 cells, Fluo-4 calcium fluorescence, agonist mode; hits give high values; B-score at 10 µM; 3% of 64,000 active; AID 626;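 active = fluorescence rise, raw or as B-score row- and column-corrected plate score, outside the 99.7% band of its plate's samples, either direction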
RORA act = RORA (human) activation. P35398. CHO-K1 Gal4-RORA LBD luciferase reporter, luminescence; percent increase over mock-subtracted basal signal. activation, % at 10 µM. 1.5% of 65,000 active. AID 560;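 active = activation above the mean of all tested compounds plus 3 SD, cut at about 49% in these data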;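 note: 0% = DMSO-treated RORA cells and 100% = added signal equal to DMSO minus mock-transfected cells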
mHtt clearance = compounds clearing mutant huntingtin protein; HeLa Exon1htt(103Q)mCFP, aggregate imaging; zero = plate's median compound well; inhibition, % at 1.5 µM; 0.42% of 47,000 active; AID 853;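 active = inhibition of aggregate fluorescence above about 70%, also judged a hit by eye on the cell image, limit read from the data, passing the limit was not always enough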;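 note: cells exposed to compound for three days before fixation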
D1 PAM confirm = D1 receptor (human) allosteric modulation, confirmed | HEK293 D1 CRE-luciferase, dopamine EC30 potentiation; hits give high values | AID 642 | 88% of 2,200 active | luminescence at 10 µM | shares compounds with D1 mod;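 active = luminescence in either of two replicates above the same-plate mean plus 3 SD of the low-dose dopamine control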
D1 ag no DA = secondary test of D1 modulators: activity without dopamine | shares compounds with D1 mod | HEK293 D1 CRE-luciferase, luminescence, no dopamine; hits give high values | luminescence at 10 µM | 0.8% of 1,900 active; in the data active = luminescence above about 3900
Isoprot counter = counter-screen for D1 modulators: isoproterenol response in HEK293 cells | AID 647 | HEK293 D1 CRE-luciferase, isoproterenol EC30 counter-screen | 63% of 2,200 active | shares compounds with D1 mod | calls only at 10 µM;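 active = luminescence in either replicate above plate mean of wells with a partly effective reference agonist dose plus 3 SD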;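 note: isoproterenol raises cAMP through native beta-adrenoceptor Gs so signal bypasses D1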
Active calls of the source: *; i = inactive; x = no result shown; + = active, no number.

SMILES	D1 mod	SF1 activator	M1 antagonist	M1 agonist	RORA act	mHtt clearance	D1 PAM confirm	D1 ag no DA	Isoprot counter
CC(NC(=O)CSc1nnc(-c2cccc(S(=O)(=O)N3CCCCC3)c2)o1)C12CC3CC(CC(C3)C1)C2 (configuration not stated)	x	x	x	x	x	29	x	x	x
Cc1cc(NC(=O)CC23CC4CC(C2)CC(CC(=O)Nc2cc(C)on2)(C4)C3)no1	-0.71	1	0.29	0.012	-1	-14	x	x	x
OC[C@H]1O[C@@H](n2cnc3c(Nc4ccccc4)ncnc32)[C@H](O)[C@@H]1O	6.6*	48	-0.17	0.33	5	x	7048*	x	+
Cc1cccn2c(=O)c3cc(C(=O)NCCN4CCOCC4)c(=N)n(CCc4ccccc4)c3nc12	-0.72	-7	-1.1	0.47	45	-54	x	x	x
Cc1sc2nc(CN3CCN(S(=O)(=O)c4cccc5nonc45)CC3)[nH]c(=O)c2c1C	3.6*	14	-0.0032	-0.29	-2	x	8576*	1552	i
CCn1cc(C(=O)NCCCN(C)c2ccccc2)c(=O)c2cc(S(=O)(=O)N(C)C)ccc21	5.6*	1	-0.17	0.022	20	x	8908*	1440	+
COc1ccccc1CNC(=O)c1oc2ccc(S(=O)(=O)N3CCCC3)cc2c1C	30*	17	-1.6	-0.16	-9	x	19660*	1724	+
COc1ccc(-c2nc(CN3CCC(C(=O)N4CCc5ccccc54)CC3)c(C)o2)cc1OC	2.8*	4	-1.2	-0.47	-15	x	6820*	1624	+
COC(=O)c1c(NC(=O)Cc2cccs2)sc(C)c1C	15*	-9	-0.74	0.64	-15	x	11876*	1564	+
Cc1ccc(NC(=O)C2C3C=CC4(CN(Cc5cccnc5)C(=O)C24)O3)cc1F (configuration not stated)	-0.86	-1	-0.25	-0.0091	6	x	x	x	x
COc1ccc(OC)c(NC(=O)COC(=O)c2ccc(-n3cnnn3)cc2)c1	0.85	1	0.071	-0.42	7	-44	x	x	x
CCOC(=O)CNC(=O)C(NC(=O)C1CCC(C)CC1)C(C)CC (configuration not stated)	x	14	-1	0.36	-9	x	x	x	x
Cc1c(C(=O)NCc2ccccc2)oc2ccc(S(=O)(=O)N3CCCC3)cc12	11*	17	0.52	-0.75	-4	-197	21124*	1628	+
CC(C)n1c(SCC(=O)N2CCCC2)nc2c1c(=O)n(C)c(=O)n2C	6.4*	-3	0.42	0.51	11	x	13032*	1508	i
CCc1ccc(CC)c(S(=O)(=O)Nc2ccc(O)c(C(=O)O)c2)c1	0.37	0	0.49	0	5	-62	x	x	x
Cn1c(=O)[nH]c(=O)c2c1nc(N1CCOCC1)n2CCCSc1ncccn1	-0.3	10	-0.72	-0.043	20	20	x	x	x
CCCc1cc(C(N)=O)c(NC(=O)c2ccco2)s1	5*	60*	-1.2	-0.008	59*	-2	10424*	1588	+
Cc1cccc(-c2cc3nc4c(c(N5CCCC(O)C5)n3n2)CCC4)c1 (configuration not stated)	8.4*	8	-0.43	0.05	9	0	18448*	1604	+
CCCCCN(C(=O)NC(=O)Nn1cnnc1)S(C)(=O)=O	0.11	-9	-0.21	0.046	-11	36	x	x	x
COc1ccc(C2c3sc(=O)[nH]c3SC3C4CCC(C4)C23)cc1 (configuration not stated)	16*	0	-0.55	-0.036	5	2	27840*	1724	+
COC(=O)C1=C(N)Oc2cc(C)n(CCCn3ccnc3)c(=O)c2C1c1cccc(Cl)c1 (configuration not stated)	0.017	-5	-1.3	0.63	6	x	x	x	x
CC1CCCC(C)N1C(=O)Cn1c(=O)sc2ccccc21 (configuration not stated)	0.39	-16	1.4	0.39	2	x	x	x	x
CCOc1ncccc1C(=O)OCc1nnc(-c2ccccc2)o1	4.1*	-10	1.4	-0.19	-10	-9	13008*	1620	i

Screening results (PubChem BioAssay)
